Bioassay records as filed in PubChem BioAssay.
Sampled rows, rich in hits. Any-hit rate of the full collection: about 1.8%.
TLR4-MyD88 BLA: inhibitors of human TLR4-MyD88 binding | O00206+Q99836 | HeLa CL3-4 TLR4/MyD88 BLA complementation, FRET ratio | inhibition, % at 8.4 µM | actives 0.18% (n = 200,000); in the data active means inhibition above about 25%
MC4R antag cAMP: blocks human MC4R cAMP signaling; P32245; MC4R-expressing cells, MTII-stimulated cAMP, LANCE TR-FRET; inhibition, % at 6.5 µM; actives 0.48% (n = 360,000);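 active means inhibition above its plate's cutoff, the mean of tested wells on that plate plus 3 SD, cut at about 29% in these data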
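material = U2OS cells stably expressing human melanocortin 4 receptor (MC4R) | also added = Melanotan II challenge | dosing = single nominal compound dose of 6.5 µM | detection = TR-FRET with Eu-cAMP and labeled anti-cAMP, 671 nm | replication = singlicate | timing = compound 30 min, challenge 1 h, detection 1 h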
MC4R barr agon: activates human MC4R beta-arrestin recruitment. actives 0.98% (n = 360,000). U2OS MC4R beta-arrestin complementation, luminescence; percent of melanotan II response, DMSO zero. activation, % at 8.9 µM. AID 540308;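 active means activation above a per-plate cutoff, the mean activation of sample wells on that plate plus 3 SD, cut at about 8% in these data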
TLR9-MyD88 block: inhibitors of human TLR9-MyD88 binding; actives 0.21% (n = 340,000); CHO BLA complementation TLR9-MyD88, CCF4 FRET ratio; inhibition, % at 4.98 µM; Q9NR96+Q99836;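 active means inhibition above the mean over all tested compounds plus 3 SD, cut at about 21% in these data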
NOD2-RIPK2 inh: blocks binding of human NOD2 to RIPK2; O43353; CHO BLA complementation NOD2-RIPK2, CCF4 ratio; inhibition, % at 4.98 µM; actives 0.38% (n = 360,000); AID 624267; in the data active means inhibition above about 21%
Target sequence (O43353 whole entry, looked up): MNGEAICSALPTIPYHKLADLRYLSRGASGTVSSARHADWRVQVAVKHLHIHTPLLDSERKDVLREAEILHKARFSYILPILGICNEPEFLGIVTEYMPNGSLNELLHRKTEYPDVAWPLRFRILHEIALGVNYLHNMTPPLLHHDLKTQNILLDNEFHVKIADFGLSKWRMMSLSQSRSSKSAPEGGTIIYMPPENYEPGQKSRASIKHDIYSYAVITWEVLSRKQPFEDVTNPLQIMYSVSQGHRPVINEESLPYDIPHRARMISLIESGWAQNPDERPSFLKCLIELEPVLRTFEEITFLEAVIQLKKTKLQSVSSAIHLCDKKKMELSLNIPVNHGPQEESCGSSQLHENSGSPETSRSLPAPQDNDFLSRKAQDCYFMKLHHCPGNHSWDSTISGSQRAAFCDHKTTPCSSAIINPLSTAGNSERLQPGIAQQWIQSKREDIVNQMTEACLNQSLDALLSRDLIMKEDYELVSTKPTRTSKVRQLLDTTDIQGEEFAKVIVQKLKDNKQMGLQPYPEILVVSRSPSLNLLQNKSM
TLR4-MyD88 conf: confirmation of human TLR4-MyD88 binding inhibitors; shares compounds with TLR4-MyD88 BLA; HeLa CL3-4 BLA complementation, CCF4 FRET ratio; inhibition, % at 8.4 µM; actives 50% (n = 350);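 active means mean inhibition across three repeat runs above about 25% carried over from the earlier screen, limit read from the data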
BLA inh HeLa: beta-lactamase inhibition flagged in TLR4-MyD88 counter-screen | AID 1237 | shares compounds with TLR4-MyD88 BLA | inhibition, % at 8.4 µM | actives 63% (n = 350) | HeLa BLA reporter, CCF4 FRET ratio;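 active means mean inhibition over three repeats above about 26% taken from the earlier screen, limit read from the data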;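 further: HeLa cells stably expressing beta-lactamase reporter as counterscreen for TLR4-MyD88 inhibitors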
A number is an active result; - = inactive; . = not tested or not shown.

SMILES	TLR4-MyD88 BLA	MC4R antag cAMP	MC4R barr agon	TLR9-MyD88 block	NOD2-RIPK2 inh	TLR4-MyD88 conf	BLA inh HeLa
CCCOC(=O)c1ccc(S(N)(=O)=O)o1	27	-	-	-	-	-	-
COc1cccc(-c2cc(C(F)(F)F)c3c(N)c(C#N)sc3n2)c1	27	.	.	.	.	-	49
OCc1ccccc1-c1cccc2nccn12	.	-	-	.	-	.	.
C=CCNc1sc(C(=O)c2ccc(Br)s2)c(N)c1C#N	37	-	-	-	-	-	55
Cc1ccnc(Nc2nc(-c3ccc(O)cc3)cs2)c1	.	-	-	-	-	.	.
O=[N+]([O-])c1ccc(N/N=C/c2cn(-c3ccccc3)nc2-c2ccccc2)cc1	38	-	-	-	-	38	75
CCCCn1nc(-c2ccccc2)c2nc3ccccc3nc21	49	.	.	.	.	47	50
Cc1ccc(/C=C2\CCC3=C2OC(N)=C(C#N)C3c2ccc(C)cc2)cc1 (centres undefined)	34	-	-	-	-	29	66
O=C1c2cccc3c([N+](=O)[O-])ccc(c23)C(=O)N1c1nccs1	93	-	-	79	89	92	114
O=C1N=c2ccccc2=C1c1sc(Nc2ccc(O)cc2)nc1O	27	-	-	-	-	-	-
CC(O)CN(Cc1cccc(Cl)c1)CC(C)O (centres undefined)	28	-	-	-	-	-	-
CCc1ccccc1NCC(=O)Nc1ccc(Cl)c(C(F)(F)F)c1	-	-	-	-	-	.	.
C/C(=N\N=C(/N)SC1CC(=O)N(c2ccccc2)C1=O)c1cccs1 (centres undefined)	-	-	-	-	-	.	.
CN(C)c1ccc(C2CC(c3ccccc3)=Nc3nc(-c4ccccc4)cn32)cc1 (centres undefined)	25	.	.	.	.	-	-
Cc1cccn2c(=O)nc(SCC(=O)NC3CCCC3)nc12	.	-	-	-	-	.	.
CCN(CC)c1ccc(/C=C(\C#N)c2nc(-c3cccs3)c(NC(C)=O)s2)cc1	28	.	.	.	.	28	51
CCn1ccnc1CN(C)Cc1cn[nH]c1-c1ccc(OC)c(F)c1	-	-	-	-	-	.	.
CN(C)c1nc(C=C(C#N)C#N)c(Cl)n1-c1ccc(F)cc1	35	-	-	-	-	27	-
COc1ccc(-c2nc(C#N)c(NCCN(C)C)o2)cc1	27	-	-	-	-	-	-
O=C(Nc1ccc2oc(-c3cccnc3)nc2c1)c1ccc([N+](=O)[O-])o1	30	-	-	-	-	-	-
OCCCc1nc2n(n1)C(c1ccccc1Cl)C=C(c1cccs1)N2 (centres undefined)	32	-	-	51	72	-	52
Cc1ccc(C(=O)Nc2cccc(C(F)(F)F)c2)cc1NC(=O)c1c[nH]c2cc(C(F)(F)F)ccc2c1=O	.	-	-	-	-	.	.
Cc1c(C(=O)N(C)c2ccc(Cl)cc2)cnn1-c1ccccc1	.	-	-	-	-	.	.
COc1cc(NC(=O)CCS(=O)(=O)c2ccc3c(c2)n(C)c(=O)c(=O)n3C)cc(OC)c1	.	-	-	-	-	.	.
Cc1ccc(S(=O)(=O)NC(C(=O)Oc2ccc3c(C(F)(F)F)cc(=O)oc3c2)c2ccccc2)cc1 (centres undefined)	38	-	-	-	-	31	62
SMILES	TLR4-MyD88 BLA	MC4R antag cAMP	MC4R barr agon	TLR9-MyD88 block	NOD2-RIPK2 inh	TLR4-MyD88 conf	BLA inh HeLa
CC(=O)c1sc2nc(-c3cccs3)cc(C(F)(F)F)c2c1N	30	-	-	-	-	-	-
O=C(NCc1nc(-c2ccccc2)no1)c1ccc2c(c1)OCO2	-	-	-	-	-	.	.
COc1ccccc1C(=O)NC(=O)COC(=O)c1cccc(C)c1O	.	-	-	-	-	.	.
O=C(NC1CCCCC1)C(=S)N1CCOCC1	-	-	-	-	-	.	.
COc1cc2c3nnc(-c4ccc(F)cc4)c-3cn(Cc3cccc(F)c3)c2cc1OC	26	-	-	-	-	-	50
Cn1c(-c2ccc(C=O)s2)nc2c3ccccc3c3ccccc3c21	47	-	-	-	-	40	61
COc1ccc(C(CNC(=O)c2ccc(S(=O)(=O)N3CC(C)CC(C)C3)cc2)N(C)C)cc1 (centres undefined)	.	-	-	-	-	.	.
Oc1ccc2ccccc2c1/C=N/Nc1nnc(-c2ncc[nH]2)c2ccccc12	33	-	-	-	-	-	50
CCc1nc2c(OCCC3CCCCC3)cccn2c1N(C)C(=O)c1ccccc1F	.	-	-	.	-	.	.
COc1cccc(C(=O)O/N=C(\N)CS(=O)(=O)c2ccccc2)c1	.	-	-	-	-	.	.
O=C(NCCCc1ccccc1)c1ccccc1	26	-	-	-	-	-	-
CCCC1Cc2nc(N3CCCCC3)c(C#N)cc2CO1 (centres undefined)	26	-	-	-	-	-	-
CC1(C(=O)NCC2CCCO2)Oc2cccnc2NC1=O (centres undefined)	-	-	-	-	-	.	.
Cc1nnc(SCC(=O)Nc2ccc(N3CCN(S(C)(=O)=O)CC3)cc2)o1	.	-	-	-	-	.	.
CCCCNC(=O)[C@@H]1CSC2c3ccccc3C(=O)N21 (some centres undefined)	.	-	-	-	-	.	.
CCCCCCCn1c2c(c(=N)c3c1CCC3)CCCC2	26	-	-	-	-	-	26
COc1ccc(NC(=O)CN(C)C(=O)c2oc3ccccc3c2C)cc1	-	-	-	-	-	.	.
Cc1ccc2nc(-c3ccc(NC(=O)COC(=O)c4ccco4)cc3)sc2c1	-	-	-	-	-	.	.
CCCCCCn1c2c(c(=N)c3c1CCC3)CCC2	27	-	-	-	-	-	-
Cc1cccc(C2=NN(c3ccc(Br)cc3)[C@@H](C(=O)N3CCOC3=O)[C@@H]2c2ccc(F)cc2)c1	-	-	-	-	-	.	.
CCCCCCNC(=O)C(C#N)c1nc2ccccc2nc1N1CCCC1 (centres undefined)	38	-	-	-	-	29	-
CC(=O)N(c1ccccc1C)C1CCCC1	-	-	-	-	-	.	.
Cn1nc(-c2ccccc2)c2nc3ccccc3nc21	28	-	-	-	-	-	44
